Measurements taken from ChEMBL document CHEMBL4184138 (Bioorg Med Chem Lett, 2017).
The source made the active and inactive calls. No cut-off for these calls is given here.

Experiments:
Mu-type opioid receptor = Mu-type opioid receptor (Rattus norvegicus, UniProt P33535); assay: Displacement of [3H]-DAMGO from mu opioid receptor in Wistar rat brain membranes preincubated for 1 hr measured after 1hr by scintillation counting method; type: cell membranes, Membrane
Method in brief: (§1)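 Opioid receptor binding done on rat brain membranes. Affinity values are given as mean ± SEM of 8-12 measurements.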

[1] = molecular target: Delta-type opioid receptor (Rattus norvegicus, UniProt P33533); assay: Displacement of [3H]-DPDPE from delta opioid receptor in Wistar rat brain membranes preincubated for 3 hrs measured after 1 hr by scintillation counting method; type: cell membranes, Membrane; method in brief: as §1
Rattus norvegicus = species on record: Rattus norvegicus; assay: Selectivity ratio of Ki from delta opioid receptor in Wistar rat brain membranes to Ki from mu opioid receptor in Wistar rat brain membranes; type: cell membranes
[2] = Half life in Kunming mouse 15% brain homogenate at 500 uM by RP-HPLC analysis; type: ADME, tissue-based
Method in brief: (§2)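 Peptide stability was measured by incubation in 15% mouse brain homogenate or in mouse plasma, and the half-life was determined for each matrix.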

[3] = Half life in Kunming mouse plasma at 500 uM by RP-HPLC analysis; type: ADME, cell-free; method in brief: as §2
Mus musculus [4] = assay: Antinociceptive activity in Kunming mouse assessed as increase in latency to withdrawal by measuring AUC at 20 nmol/kg, i.c.v measured up to 45 mins post dose by tail-flick test; type: functional, organism-based; set-up: dose 20 nmol/kg, time < 0.75 hr
Method in brief: (§3)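 Mouse tail-flick test. A single fixed dose was given, either 20 nmol/kg i.c.v. or 10 mg/kg s.c. Antinociception was followed as a time course, and the area under the effect-time curve (A.U.C) was calculated.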

Mus musculus [5] = assay: Antinociceptive activity in Kunming mouse assessed as increase in latency to withdrawal by measuring AUC at 10 mg/kg, sc measured up to 45 mins post dose by tail-flick test; type: functional, organism-based; set-up: dose 10 mg/kg, time < 0.75 hr; method in brief: as §3
Mus musculus [6] = assay: Antinociceptive activity in Kunming mouse assessed as increase in latency to withdrawal at 10 mg/kg, sc measured up to 5 to 45 mins post dose in presence of opioid antagonist naloxone by tail-flick test; type: functional, organism-based

Sequence of Mu-type opioid receptor (P33535 whole entry): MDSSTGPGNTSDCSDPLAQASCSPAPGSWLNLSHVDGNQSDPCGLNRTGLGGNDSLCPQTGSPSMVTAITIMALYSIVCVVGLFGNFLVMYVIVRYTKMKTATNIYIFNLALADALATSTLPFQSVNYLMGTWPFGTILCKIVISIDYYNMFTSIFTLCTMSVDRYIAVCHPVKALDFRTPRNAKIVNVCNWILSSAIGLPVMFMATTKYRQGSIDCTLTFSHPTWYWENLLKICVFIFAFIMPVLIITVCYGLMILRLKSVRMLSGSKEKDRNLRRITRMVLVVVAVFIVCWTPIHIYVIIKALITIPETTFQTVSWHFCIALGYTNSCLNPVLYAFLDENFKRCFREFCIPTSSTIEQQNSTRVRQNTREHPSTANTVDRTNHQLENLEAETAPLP
Sequence of Delta-type opioid receptor (P33533 whole entry): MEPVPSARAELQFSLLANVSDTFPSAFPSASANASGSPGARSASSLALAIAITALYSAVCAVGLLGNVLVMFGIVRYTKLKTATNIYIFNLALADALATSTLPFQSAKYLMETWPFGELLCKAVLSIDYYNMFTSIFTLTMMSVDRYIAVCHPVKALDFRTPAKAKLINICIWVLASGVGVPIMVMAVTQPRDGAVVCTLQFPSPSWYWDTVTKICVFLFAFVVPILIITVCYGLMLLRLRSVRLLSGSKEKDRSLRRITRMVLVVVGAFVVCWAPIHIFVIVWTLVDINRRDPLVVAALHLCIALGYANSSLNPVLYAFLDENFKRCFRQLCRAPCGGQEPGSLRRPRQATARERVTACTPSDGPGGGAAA

Structure (SMILES) | Ki (Mu-type opioid receptor) [nM] | Ki [1] [nM] | Ratio Ki (Rattus norvegicus) | half-life at 500 µM [2] [h] | half-life at 500 µM [3] [h] | AUC (Mus musculus [4]) | AUC (Mus musculus [5]) | Activity (Mus musculus [6])
C[C@@H](NC(=O)[C@@H](N)Cc1ccc(O)cc1)C(=O)NCC(=O)N[C@@H](Cc1c[nH]c2ccccc12)C(=O)N[C@@H](Cc1ccccc1)C(N)=O | 13.3 | 4050 | 305 | 3.66 | 2.51 | 336 | 304 | –
NC(=O)[C@H](Cc1ccccc1)NC(=O)[C@H](Cc1c[nH]c2ccccc12)NC(=O)[C@@H]1CCCN1C(=O)[C@@H](N)Cc1ccc(O)cc1 | – | – | – | – | – | 271 | 693 | –
C[C@@H](NC(=O)[C@H](Cc1ccc(O)cc1)NC(=N)N)C(=O)NCC(=O)N[C@@H](Cc1c[nH]c2ccccc12)C(=O)N[C@@H](Cc1ccc(Cl)cc1)C(N)=O | 3.2 | 2030 | 635 | 7.25 | 4.73 | 650 | 1400 | inactive
C[C@@H](NC(=O)[C@@H](N)Cc1ccc(O)cc1)C(=O)NCC(=O)N[C@@H](Cc1c[nH]c2ccccc12)C(=O)N[C@@H](Cc1ccc(Cl)cc1)C(N)=O | 7.7 | 4060 | 528 | 4.2 | 2.84 | 246 | 570 | –
C[C@@H](NC(=O)[C@H](Cc1ccc(O)cc1)NC(=N)N)C(=O)NCC(=O)N[C@@H](Cc1c[nH]c2ccccc12)C(=O)N[C@@H](Cc1ccccc1)C(N)=O | 1.81 | 3870 | 2140 | 7.4 | 4.08 | 1160 | 631 | –
